# Measurements collected from several papers.
# Protocols differ between the studies behind these lines.
# Target: Beta-2 adrenergic receptor (ADRB2, Homo sapiens, UniProt P07550)
SMILES,test,setting,endpoint,value
c1ccc(C(NCCNC(c2ccccc2)c2ccccc2)c2ccccc2)cc1,cell-free assay,10 µM,inhibition,1%
Clc1ccc2c(C3CCN(CCc4c[nH]c5ccccc45)CC3)c[nH]c2c1,"ligand displacement, radioligand",10 µM,inhibition,91%
O=C(NC[C@H](O)CO)[C@@H]1C[C@H](c2ccccc2)CCN1 (mixture of isomers),"ligand displacement, radioligand",10 µM,inhibition,-15.9%
CC(Cc1ccc2c(c1)OCO2)NCC(O)c1ccc(O)c(O)c1 (centres unmarked),"β-arrestin recruitment, agonist",,Emax,131%
Nc1ncc(-c2nc(N3CCOCC3)nc(N3CCOCC3)n2)c(C(F)F)n1,"cell-free assay, radioligand",10 µM,remaining signal,98%
COCc1c(-c2cc3cc(C)cc(OC)c3s2)c2c(N)ncnn2c1CN1CCNC(=O)C1,"ligand displacement, radioligand",10 µM,inhibition,14%
CN(CCN1CCC(OC(=O)Nc2ccccc2-c2ccccc2)CC1)C(=O)c1ccc(CN2CCC(C(N)=O)CC2)cc1,"ligand displacement, radioligand",1 µM,inhibition,-1%
CCN(CC)CCCC[C@H](NC(=O)[C@H](CC(C)C)NC(=O)[C@H](C)NC(=O)[C@H](Cc1ccccc1)NC(=O)c1ccc(C(C)(C)C)cc1)C(=O)N[C@@H](CO)C(=O)OC,"ligand displacement, radioligand",10 µM,remaining binding,101%
CC(C)N1CCC[C@H]1CNC(=O)c1cn(C2CCCC2)c(=O)c2c1c1ccccc1n2C,"ligand displacement, radioligand",10 µM,inhibition,-8%
O=C(Nc1cccnn1)N1CCN([C@@H]2CCOc3cc(C(F)(F)F)ccc32)CC1,cell-free assay,20 µM,inhibition,10%
Cn1cncc1[C@@](O)(COc1ccc(C#N)cc1-c1ccc(OC(F)(F)F)cc1)c1ccc(C#N)cc1,ligand displacement,10 µM,inhibition,23.1%
CC(C)Cn1cnc2c(N)nc3ccccc3c21,"ligand displacement, radioligand",10 µM,inhibition,18%
Cc1c(N2CCNCC2)nc2ccc(Br)cc2c1C(=O)NC[C@H](CCC(=O)O)c1ccccc1Cl,ligand displacement,10 µM,inhibition,18.4%
COc1ccc(S(=O)(=O)N2CCCCC2)cc1C,"ligand displacement, radioligand",10 µM,inhibition,< 30%
